Active and inactive are the calls of the source. The calls are words filed in the database; no cut-off is given here.
What was measured:
Poliovirus 1 [1] = assay: Antiviral activity against Human poliovirus type 1 infected in Human HeLa cell after 21 hrs post infection by plaque assay; assay type: functional, organism-based; conditions: Enterovirus C
Outline: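 HeLa cells infected with cDNA-derived PV1 (MOI 0.1), then treated after infection with 2 to 100 μM PPMO. Supernatant virus was titrated by plaque assay on HeLa monolayers 21 h later: 1% agar overlay, 36 h at 37°C, formaldehyde fixation, crystal violet staining and plaque count. IC50 was taken from triplicate samples.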

HeLa [2] = assay: Cytotoxicity against human HeLa cells at 10 uM by MTS assay; assay type: cell-based
Outline: (§1)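 HeLa cells at ~80% confluence, uninfected, exposed to 1–100 μM PPMO or water (mock) in serum-free DMEM-F-12 (1:1) for 24 h. MTS reagent was added for 4 h and absorbance read at 492 nm. Viability was expressed as percent of water-treated cells (set to 100%), averaged over 12 wells.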

HeLa [3] = assay: Cytotoxicity against human HeLa cells 10 uM after 24 hrs by MTS assay; assay type: cell-based; outline: as §1
Poliovirus 1 [4] = assay: Antiviral activity against Human poliovirus type 1 infected in mouse assessed as viral titer in spinal cord at 10 mg/kg, ip administered 1 hr post infection once daily for 5 days measured after 10 days by plaque assay; assay type: functional, organism-based; set-up: dose 10 mg/kg
Poliovirus 1 [5] = assay: Antiviral activity against Human poliovirus type 1 infected in mouse assessed as viral titer in spleen at 10 mg/kg, ip administered 1 hr post infection once daily for 5 days measured after 7 days by plaque assay; assay type: functional, organism-based; set-up: dose 10 mg/kg
Poliovirus 1 [6] = assay: Antiviral activity against Human poliovirus type 1 infected in mouse assessed as protection from virus-induced death at 10 mg/kg, ip administered 1 hr post infection once daily for 5 days measured after 7 days by plaque assay; assay type: functional, organism-based; set-up: dose 10 mg/kg
Outline: (§2)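 Poliovirus receptor transgenic (cPVR) mice, about 10 weeks old, were infected i.p. with 3 × 10^8 PFU wt PV1. They received 200 μg (~10 mg/kg) PPMO in 500 μl sterile PBS i.p., or PBS alone, at 1 h p.i. and then every 24 h ([…]; 6 mice per group). Mice were monitored daily for paralysis and death, and euthanized at near-total paralysis.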

Vero = assay: Cytotoxicity against African green monkey Vero cells at 10 uM after 24 hrs by MTS assay; assay type: cell-based; conditions: chlorocebus sabaeus
Poliovirus 1 [7] = assay: Antiviral activity against Human poliovirus type 1 infected in mouse assessed as viral titer in brain 10 mg/kg, ip administered 1 hr post infection once daily for 5 days measured after 8 days by plaque assay; assay type: functional, organism-based; set-up: dose 10 mg/kg
Poliovirus 1 [8] = assay: Antiviral activity against Human poliovirus type 1 infected in mouse assessed as protection from virus-induced death at 10 mg/kg, ip administered 1 hr post infection once daily for 5 days measured after 8 days by plaque assay; assay type: functional, organism-based; set-up: dose 10 mg/kg; outline: as §2
Poliovirus 1 [9] = assay: Antiviral activity against Human poliovirus type 1 infected in mouse assessed as viral titer in spleen at 10 mg/kg, ip administered 1 hr post infection once daily for 5 days measured after 8 days by plaque assay; assay type: functional, organism-based; set-up: dose 10 mg/kg
Poliovirus 1 [10] = assay: Antiviral activity against Human poliovirus type 1 infected in mouse assessed as viral titer in small intestine at 10 mg/kg, ip administered 1 hr post infection once daily for 5 days measured after 8 days by plaque assay; assay type: functional, organism-based; set-up: dose 10 mg/kg
Poliovirus 1 [11] = assay: Antiviral activity against Human poliovirus type 1 infected in mouse assessed as viral titer in muscle at 10 mg/kg, ip administered 1 hr post infection once daily for 5 days measured after 7 days by plaque assay; assay type: functional, organism-based; set-up: dose 10 mg/kg; conditions: Muscle tissue
Poliovirus 1 [12] = assay: Antiviral activity against Human poliovirus type 1 infected in mouse assessed as viral titer in spleen at 10 mg/kg, ip administered 1 hr post infection once daily for 5 days measured after 10 days by plaque assay; assay type: functional, organism-based; set-up: dose 10 mg/kg
SK-N-MC = assay: Cytotoxicity against human SK-N-MC cell at 10 uM after 24 hrs by MTS assay; assay type: cell-based
Poliovirus 1 [13] = assay: Antiviral activity against Human poliovirus type 1 infected in mouse assessed as viral titer in small intestine at 10 mg/kg, ip administered 1 hr post infection once daily for 5 days measured after 10 days by plaque assay; assay type: functional, organism-based; set-up: dose 10 mg/kg
Poliovirus 1 [14] = assay: Antiviral activity against Human poliovirus type 1 infected in mouse assessed as protection from virus-induced paralytic symptom at 10 mg/kg, ip administered 1 hr post infection once daily for 5 days measured after 10 days by plaque assay; assay type: functional, organism-based; set-up: dose 10 mg/kg; outline: as §2
Poliovirus 1 [15] = assay: Antiviral activity against Human poliovirus type 1 infected in mouse assessed as viral titer in large intestine at 10 mg/kg, ip administered 1 hr post infection once daily for 5 days measured after 10 days by plaque assay; assay type: functional, organism-based; set-up: dose 10 mg/kg
Poliovirus 1 [16] = assay: Antiviral activity against Human poliovirus type 1 infected in mouse assessed as viral titer in large intestine at 10 mg/kg, ip administered 1 hr post infection once daily for 5 days measured after 7 days by plaque assay; assay type: functional, organism-based; set-up: dose 10 mg/kg
HeLa [17] = assay: Cytotoxicity against human HeLa cell after 21 hrs by MTS assay; assay type: functional, cell-based
Outline: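 Uninfected HeLa cells were exposed to a range of PPMO concentrations for 21 h, then read by MTS assay (4 h, absorbance 492 nm) against water-mock cells set to 100%. CC50 was taken from the concentration–viability curve, and triplicate samples were averaged.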

Poliovirus 1 [18] = assay: Antiviral activity against Human poliovirus type 1 infected in mouse assessed as viral titer in brain at 10 mg/kg, ip administered 1 hr post infection once daily for 5 days measured after 10 days by plaque assay; assay type: functional, organism-based; set-up: dose 10 mg/kg
Poliovirus 1 [19] = assay: Antiviral activity against Human poliovirus type 1 infected in mouse assessed as viral titer in muscle at 10 mg/kg, ip administered 1 hr post infection once daily for 5 days measured after 8 days by plaque assay; assay type: functional, organism-based; set-up: dose 10 mg/kg; conditions: Muscle tissue
Poliovirus 1 [20] = assay: Antiviral activity against Human poliovirus type 1 infected in mouse assessed as viral titer in brain at 10 mg/kg, ip administered 1 hr post infection once daily for 5 days measured after 7 days by plaque assay; assay type: functional, organism-based; set-up: dose 10 mg/kg
Poliovirus 1 [21] = assay: Antiviral activity against Human poliovirus type 1 infected in mouse assessed as protection from virus-induced paralytic symptom at 10 mg/kg, ip administered 1 hr post infection once daily for 5 days measured after 7 days by plaque assay; assay type: functional, organism-based; set-up: dose 10 mg/kg; outline: as §2
Poliovirus 1 [22] = assay: Antiviral activity against Human poliovirus type 1 infected in mouse assessed as protection from virus-induced paralytic symptom at 10 mg/kg, ip administered 1 hr post infection once daily for 5 days measured after 8 days by plaque assay; assay type: functional, organism-based; set-up: dose 10 mg/kg; outline: as §2
Poliovirus 1 [23] = assay: Antiviral activity against Human poliovirus type 1 infected in mouse assessed as viral titer in small intestine at 10 mg/kg, ip administered 1 hr post infection once daily for 5 days measured after 7 days by plaque assay; assay type: functional, organism-based; set-up: dose 10 mg/kg
Poliovirus 1 [24] = assay: Antiviral activity against Human poliovirus type 1 infected in mouse assessed as viral titer in large intestine at 10 mg/kg, ip administered 1 hr post infection once daily for 5 days measured after 8 days by plaque assay; assay type: functional, organism-based; set-up: dose 10 mg/kg
Poliovirus 1 [25] = assay: Antiviral activity against Human poliovirus type 1 infected in mouse assessed as viral titer in muscle at 10 mg/kg, ip administered 1 hr post infection once daily for 5 days measured after 10 days by plaque assay; assay type: functional, organism-based; set-up: dose 10 mg/kg; conditions: Muscle tissue
Poliovirus 1 [26] = assay: Antiviral activity against Human poliovirus type 1 infected in mouse assessed as viral titer in spinal cord at 10 mg/kg, ip administered 1 hr post infection once daily for 5 days measured after 8 days by plaque assay; assay type: functional, organism-based; set-up: dose 10 mg/kg
Poliovirus 1 [27] = assay: Antiviral activity against Human poliovirus type 1 infected in Human HeLa cell assessed as inhibition of translation at 10 uM by luciferase reporter gene assay; assay type: functional, organism-based
Outline: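 HeLa cells were pretreated 4 h with 10 μM PPMO, then electroporated with 20 μg noncapped PV1-Luc replicon RNA (IRES-driven). They were kept in medium with 10 μM PPMO, with or without 2 mM guanidine HCl, at 37°C in 5% CO2. Luciferase in cell lysates was read at 1-h intervals after transfection. Two experiments were averaged.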

Poliovirus 1 [28] = assay: Antiviral activity against Human poliovirus type 1 infected in mouse assessed as viral titer in spinal cord at 10 mg/kg, ip administered 1 hr post infection once daily for 5 days measured after 7 days by plaque assay; assay type: functional, organism-based; set-up: dose 10 mg/kg
Poliovirus 1 [29] = assay: Antiviral activity against Human poliovirus type 1 infected in Human HeLa cell assessed as inhibition of translation at 10 ug/ml by luciferase reporter gene assay; assay type: functional, organism-based
Outline: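 In-cell translation control: HeLa cells electroporated with 20 μg PV1-Luc replicon RNA were placed in medium with 10 μg/ml puromycin at 37°C in 5% CO2. Luciferase in lysates was read by luminometer at hourly time points after transfection. Two experiments were averaged.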

Poliovirus 1 [30] = assay: Antiviral activity against Human poliovirus type 1 infected in mouse assessed as protection from virus-induced death at 10 mg/kg, ip administered 1 hr post infection once daily for 5 days measured after 10 days by plaque assay; assay type: functional, organism-based; set-up: dose 10 mg/kg; outline: as §2

Cc1cn([C@H]2CN(P(=O)(OC[C@@H]3CN(P(=O)(OC[C@@H]4CNC[C@H](n5cnc6c(=O)[nH]c(N)nc65)O4)N(C)C)C[C@H](n4cnc5c(N)ncnc54)O3)N(C)C)C[C@@H](COP(=O)(N(C)C)N3C[C@@H](COP(=O)(N(C)C)N4C[C@@H](COP(=O)(N(C)C)N5C[C@@H](COP(=O)(N(C)C)N6C[C@@H](COP(=O)(N(C)C)N7C[C@@H](COP(=O)(N(C)C)N8C[C@@H](COP(=O)(N(C)C)N9C[C@@H](COP(=O)(N(C)C)N%10C[C@@H](COP(=O)(N(C)C)N%11C[C@@H](COP(=O)(N(C)C)N%12C[C@@H](COP(=O)(N(C)C)N%13C[C@@H](COP(=O)(N(C)C)N%14C[C@@H](COP(=O)(N(C)C)N%15C[C@@H](COP(=O)(N(C)C)N%16C[C@@H](COP(=O)(N(C)C)N%17C[C@@H](COP(=O)(N(C)C)N%18C[C@@H](COP(=O)(N(C)C)N%19C[C@@H](COP(=O)(N(C)C)N%20C[C@@H](COP(=O)(N(C)C)N%21C[C@@H](COP(=O)(N(C)C)N%22CCN(C(=O)CCNC(=O)CCCCCNC(=O)[C@H](CCCNC(=N)N)NC(=O)CCCCCNC(=O)[C@H](CCCNC(=N)N)NC(=O)[C@H](CCCNC(=N)N)NC(=O)CCCCCNC(=O)[C@H](CCCNC(=N)N)NC(=O)[C@H](CCCNC(=N)N)NC(=O)CCCCCNC(=O)[C@H](CCCNC(=N)N)NC(=O)[C@H](CCCNC(=N)N)NC(=O)CCCCCNC(=O)[C@@H](N)CCCNC(=N)N)CC%22)O[C@@H](n%22cnc%23c(=O)[nH]c(N)nc%23%22)C%21)O[C@@H](n%21cnc%22c(N)ncnc%22%21)C%20)O[C@@H](n%20cnc%21c(N)ncnc%21%20)C%19)O[C@@H](n%19cnc%20c(N)ncnc%20%19)C%18)O[C@@H](n%18ccc(N)nc%18=O)C%17)O[C@@H](n%17cnc%18c(N)ncnc%18%17)C%16)O[C@@H](n%16ccc(N)nc%16=O)C%15)O[C@@H](n%15cnc%16c(=O)[nH]c(N)nc%16%15)C%14)O[C@@H](n%14cnc%15c(=O)[nH]c(N)nc%15%14)C%13)O[C@@H](n%13cnc%14c(N)ncnc%14%13)C%12)O[C@@H](n%12ccc(N)nc%12=O)C%11)O[C@@H](n%11cnc%12c(N)ncnc%12%11)C%10)O[C@@H](n%10ccc(N)nc%10=O)C9)O[C@@H](n9ccc(N)nc9=O)C8)O[C@@H](n8ccc(N)nc8=O)C7)O[C@@H](n7cnc8c(N)ncnc87)C6)O[C@@H](n6cnc7c(N)ncnc76)C5)O[C@@H](n5cnc6c(N)ncnc65)C4)O[C@@H](n4cnc5c(=O)[nH]c(N)nc54)C3)O2)c(=O)[nH]c1=O (some centres not stated)
IC50 (Poliovirus 1 [1]): 2 µM
Activity (HeLa [2]): Non-toxic
Activity (HeLa [3]): Toxic
Activity (Poliovirus 1 [4]): Active
Activity (Poliovirus 1 [5]): inactive
Activity (Poliovirus 1 [6]): Active
Activity (Vero): Non-toxic
Activity (Poliovirus 1 [7]): Active
Activity (Poliovirus 1 [8]): Active
Activity (Poliovirus 1 [9]): inactive
Activity (Poliovirus 1 [10]): Active
Activity (Poliovirus 1 [11]): inactive
Activity (Poliovirus 1 [12]): inactive
Activity (SK-N-MC): Non-toxic
Activity (Poliovirus 1 [13]): Active
Activity (Poliovirus 1 [14]): Active
Activity (Poliovirus 1 [15]): inactive
Activity (Poliovirus 1 [16]): inactive
CC50 (HeLa [17]): 52 µM
Activity (Poliovirus 1 [18]): Active
Activity (Poliovirus 1 [19]): inactive
Activity (Poliovirus 1 [20]): Active
Activity (Poliovirus 1 [21]): Active
Activity (Poliovirus 1 [22]): Active
Activity (Poliovirus 1 [23]): Active
Activity (Poliovirus 1 [24]): inactive
Activity (Poliovirus 1 [25]): inactive
Activity (Poliovirus 1 [26]): Active
Activity (Poliovirus 1 [27]): Active
Activity (Poliovirus 1 [28]): Active
Activity (Poliovirus 1 [29]): inactive
Activity (Poliovirus 1 [30]): Active
